Results taken from ChEMBL document CHEMBL2311527, “Synthesis of cembranoid analogues and evaluation of their potential as quorum sensing inhibitors” (Bioorg Med Chem, 2013).
Active and inactive are the calls of the source. The calls are words filed in the database; no cut-off is given here.

Experiments:
[1] = tested on: Chromobacterium violaceum; test: Inhibition of quorum sensing system in Chromobacterium violaceum ATCC 31532 assessed as inhibition of violacein pigment production at 30 ug/disk after 48 hrs by NCCLS disk diffusion method
Method in brief: (§1)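 Sterile 5.2 mm filter-paper disks were loaded with 30.0, 15.0, 7.5, 5.0 and 2.5 per disk from MeOH solutions and air-dried for 1 h. They were placed on trypticase soy agar spread with C. violaceum broth culture (10^6 cfu/mL, 0.5 McFarland) and incubated 48 h at 26 °C. The endpoint was the minimum amount per disk giving a colourless, opaque but viable halo, meaning violacein loss without growth inhibition. Kojic acid and Cu2O served as positive controls.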

[2] = tested on: Chromobacterium violaceum; test: Inhibition of quorum sensing system in Chromobacterium violaceum ATCC 31532 assessed as inhibition of violacein pigment production measured per disk after 48 hrs by NCCLS disk diffusion method; method in brief: as §1
[3] = tested on: Chromobacterium violaceum; test: Antibacterial activity against Chromobacterium violaceum ATCC 31532 assessed as growth inhibition at 2.5 to 30 ug/disk after 48 hrs by NCCLS disk diffusion method; type: functional, organism-based

| SMILES | inhibition [1] | INH [2] | growth inhibition (GI) [3] |
| --- | --- | --- | --- |
| C=C(C)[C@@H]1CC[C@@H](C)[C@H](O)CC[C@@H](C)CC2(O)C[C@@H](C)[C@@H](C1)O2 | inactive | – | – |
| C=C(C)[C@H]1C[C@H](O)/C(C)=C/CC[C@@]2(C)O[C@@H]2CC/C(COC(C)=O)=C/[C@@H]1O | – | 30 µg | – |
| C=C(C)[C@H]1CC/C(C)=C/CC[C@@]2(C)O[C@@H]2CC/C(C=O)=C/[C@@H]1O | inactive | – | – |
| C=C(C)[C@@H]1C/C=C(\COC(C)=O)CC[C@@H](O)C(=C)CC/C=C(\C)CC1 | inactive | – | – |
| C=C1CC/C=C(\C)CC[C@H](C(=C)C)[C@@H](OC(C)=O)/C=C(/COC(C)=O)CC[C@H]1O | – | 7.5 µg | – |
| C=C(C)[C@H]1CC/C(C)=C/CC[C@]2(C)O[C@H]1/C=C(\COC(C)=O)CC[C@H]2O | inactive | – | – |
| C=C(C)[C@@H]1CC[C@@H](C)C(=O)CC[C@H](C)CC(=O)C[C@@H](C)[C@H](O)C1 | inactive | – | – |
| C=C(C)[C@H]1CC/C(C)=C/CC[C@](C)(O)[C@H](O)CC/C(COC(C)=O)=C/[C@@H]1O | – | 7.5 µg | – |
| C=C(C)[C@@H]1CC[C@@H](C)[C@H](O)CC[C@H](C)CC(=O)C[C@@H](C)[C@H](O)C1 | – | 7.5 µg | – |
| O=c1cc(CO)occ1O | – | 90 µg | – |
| C=C(C)[C@@H]1CC[C@@H](C)[C@H](OC(C)=O)CC[C@@H](C)CC(=O)C[C@@H](C)[C@H](OC(C)=O)C1 | – | 15 µg | – |
| C=C(C)[C@@H]1C/C=C(\COC(C)=O)CC[C@@H](O)/C(C)=C\C/C=C(\C)CC1 | inactive | – | – |
| C=C(C)[C@H]1CC/C(C)=C/CC[C@@]2(C)O[C@@H]2CC/C(COC(C)=O)=C\[C@@H]1OC(C)=O | inactive | – | – |
| C=C(C)[C@H]1CC/C(C)=C/C/C=C(\C)[C@H](O)CC/C(COC(C)=O)=C\[C@@H]1OC(C)=O | – | 2.5 µg | – |
| CC(=O)OCC12CC[C@H]3O[C@]3(C)CCC3OC3(C)CC[C@H]([C@]3(C)CO3)[C@@H](O)C1O2 (stereo not given in full) | inactive | – | – |
| C=C(C)[C@H]1CC/C(C)=C/CC[C@@](C)(O)[C@@H]2CC/C(=C/[C@@H]1O)CO2 | inactive | – | – |
| C=C(C)[C@@H]1C/C=C(\COC(C)=O)CC[C@@H](O)[C@](C)(Cl)CC/C=C(\C)CC1 | inactive | – | – |
| C=C(C)[C@H]1CC/C(C)=C/C/C=C(/C)[C@@H](O)CC/C(COC(C)=O)=C\[C@@H]1OC(C)=O | – | 7.5 µg | – |
| C=C(C)[C@H]1CC/C(C)=C/CCC(C)(C=O)CC/C(COC(C)=O)=C/[C@@H]1O (stereo not given in full) | – | 7.5 µg | – |

| SMILES | inhibition [1] | INH [2] | growth inhibition (GI) [3] |
| --- | --- | --- | --- |
| C=C(C)[C@H]1CC/C(C)=C/CC[C@@]2(C)O[C@@H]2CC/C(COC(C)=O)=C\[C@@H]1O | inactive | – | – |
| C=C(C)[C@@H]1CC[C@@H](C)[C@H](OC(C)=O)CC[C@H](C)CC(=O)C[C@@H](C)[C@H](OC(C)=O)C1 | – | 30 µg | inactive |
| C=C(C)[C@@H]1CC[C@@H](C)[C@H](O)CC[C@H](C)CC2(O)C[C@@H](C)[C@@H](C1)O2 | – | 7.5 µg | inactive |
| C=C(C)[C@H]1CC/C(C)=C/CCC(C)C(=O)CC/C(COC)=C/[C@@H]1O (stereo not given in full) | inactive | – | – |
| C=C(C)[C@H]1CC/C(C)=C/CC[C@@]2(C)O[C@@H]2CCC(C=O)=CC1=O | inactive | – | – |
| C=C1CC/C=C(\C)CC[C@H](C(=C)C)[C@@H](O)/C=C(\COC(C)=O)CC[C@H]1O | – | 7.5 µg | – |
| C=C(C)[C@H]1CC/C(C)=C/CC[C@@](C)(Cl)[C@H](O)CC/C(COC(C)=O)=C\[C@@H]1OC(C)=O | inactive | – | – |
| C=C(C)[C@H]1CC[C@@](C)(O)[C@H]2CCC(=C)[C@@H](CC/C(CO)=C/[C@@H]1O)O2 | inactive | – | – |
| C=C(C)[C@H]1CC/C(C)=C/CC[C@@]2(C)O[C@H]1/C=C(\CO)CC[C@H]2O | – | 30 µg | – |
| C=C(C)[C@@H]1CC[C@@H](C)C(=O)CC[C@H](C)CC2(O)C[C@@H](C)[C@@H](C1)O2 | inactive | – | – |
| C=C(C)[C@@H]1C/C=C(/COC(C)=O)CC[C@H]2O[C@]2(C)CC/C=C(\C)CC1 | inactive | – | – |
| C=C(C)[C@H]1CC/C(C)=C/CC[C@@](C)(Cl)[C@H](O)CC/C(CO)=C/[C@@H]1O | – | 30 µg | – |
| C=C(C)[C@H]1CC/C(C)=C/CC[C@@](C)(O)[C@H](O)CC/C(CO)=C/[C@@H]1O | inactive | – | – |
| C=C(C)[C@H]1CC/C(C)=C/CC[C@@]2(C)O[C@@H]2CC/C(CO)=C\[C@@H]1O | inactive | – | – |
| C=C(C)[C@@H]1CC[C@@H](C)C(=O)CC[C@H](C)CC(=O)C[C@@H](C)[C@H](OC(C)=O)C1 | – | 7.5 µg | – |
| C=C(C)[C@H]1CC/C(C)=C/CC[C@@](C)(Cl)[C@H](O)CC/C(COC(C)=O)=C/[C@@H]1O | – | 7.5 µg | – |
| C=C(C)[C@H]1CC/C(C)=C/C/C=C(/C)[C@H](O)CC/C(COC(C)=O)=C/[C@@H]1O | inactive | – | – |
| C=C(C)[C@H]1CC[C@@](C)(I)[C@H]2CC[C@@](C)(O2)[C@@H](I)CC/C(COC(C)=O)=C/[C@@H]1O | inactive | – | – |
| C=C(C)[C@@H]1CC[C@@H](C)[C@H](O)CC[C@@H](C)CC(=O)C[C@@H](C)[C@H](O)C1 | inactive | – | – |
